This is an account of results in PubChem BioAssay AID720661 (The Scripps Research Institute Molecular Screening Center, 2013).

In general, EC50 refers to the concentration that produces a half-maximal response.

SMILES strings stand for the structures. Active and inactive are the calls of the source.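 Rule for the calls: active = EC50 of 10 µM or lower; inactive = EC50 above 10 µM.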

The test system of this assay is 293 cells GAL4-VP16 luciferase reporter, luminescence. Kind of assay: GAL4-VP16 luciferase reporter activators, dose response, counter-screen for BRM (SMARCA2) activator project, cell-based, luminescence, late stage (AID 720661). Summed up: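 Assay system – 293 cells carrying GAL4-VP16 and pGL4.31 reporter · Amount – 2,500 cells/well · Evaluation – EC50 from four-parameter fit of percent activation · Times – compound exposure of 24 h at 37 °C · Control set – DMSO and SAHA reference wells for normalization · Doses – 10 points, 1:3 steps, up to 91.2 µM · Detection – One-Glo luminescence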
In general terms: A reporter such as luciferase makes a cellular process visible.
For the compound `Cc1cc(C)c2nc(NC(=O)C(C)C)sc2c1`, the EC50 was > 91.2 µM (inactive).
`COc1ccc(-c2nc(C#N)c(NC3CC3)o2)cc1`: the EC50 is > 91.2 µM (inactive).
Take `O=C(NCC1(c2nc(-c3ccccc3)cs2)CCOCC1)c1cccc(-c2noc(C(F)(F)F)n2)c1`: the EC50 is > 91.2 µM (inactive).
The result for `Cc1nc(NC(=O)c2cccc(Br)c2)sc1C` reads > 91.2 µM (inactive); that for `Cc1ccc(Nc2nc(-c3ccccc3)c(C)s2)cc1`, > 91.2 µM (inactive); that for `Clc1ccc(Cc2nc(-c3ccccc3)cs2)cc1`, > 91.2 µM (inactive).
Take `Oc1ccccc1OCc1nc2ccccc2s1`: the EC50 is > 91.2 µM (inactive).
